Results taken from ChEMBL document CHEMBL1123601, “Enantiomers of 1-ethyl-7-[3-[(ethylamino)methyl]-1-pyrrolidinyl]-6,8-difluoro-1,4- dihydro-4-oxo-3-quinoline-carboxylic acid: preparation and biological activity” (J Med Chem, 1987).
Values after ≈ are worked out from the molar mass of the structure shown.

How the values were obtained:
Assay type in all cases: functional
[1] = test system: Providencia rettgeri; test: Minimum inhibitory concentration (MIC) of compound was measured on Providencia rettgeri H1771 (gram negative organism)
Procedure, shortened: (§1)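 MICs (µg/mL) by standard microdilution (microtitration), with the enantiomers tested side by side with racemate across the organism panel. Aqueous stocks made up in 0.1 N NaOH or KOH. Performed in duplicate or triplicate; error of one serial dilution.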

[2] = test system: Escherichia coli; test: Minimum inhibitory concentration (MIC) of compound was measured on Escherichia coli H560 (gram negative organism); procedure, shortened: as §1
[3] = test system: Escherichia coli; test: Minimum inhibitory concentration (MIC) of compound was measured on Escherichia coli Vogel(gram negative organism); procedure, shortened: as §1
[4] = test system: Streptococcus pneumoniae; test: Minimum inhibitory concentration (MIC) of compound was measured on Streptococcus pneumoniae SV-1(gram positive organism); procedure, shortened: as §1
[5] = test system: Staphylococcus aureus; test: Minimum inhibitory concentration (MIC) of compound was measured on Staphylococcus aureus UC-76(gram positive organism); procedure, shortened: as §1
[6] = test system: Streptococcus pneumoniae; test: Dose required to protect 50% of mice from lethal infection was measured on Streptococcus pneumoniae SV-1(peroral administration); conditions: po, read-out: PD50
Procedure, shortened: (§2)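 Female CD-1 mice (18-22 g) received an intraperitoneal challenge of about 100 median lethal doses of S. pneumoniae in tryptic soy broth. A single dose was given at challenge in a twofold rising series, subcutaneously in aqueous solution or by oral gavage in 5% gum acacia. Survival of 8 mice per dose gave PD50 by log probit, with experiments run in duplicate.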

[7] = test system: Streptococcus pneumoniae; test: Dose required to protect 50% of mice from lethal infection was measured on Streptococcus pneumoniae SV-1 (subcutaneously); conditions: sc, read-out: PD50; procedure, shortened: as §2
[8] = test system: Pseudomonas aeruginosa; test: Minimum inhibitory concentration (MIC) of compound was measured on Pseudomonas aeruginosa UI-18(gram negative organism); procedure, shortened: as §1
[9] = test system: Streptococcus pyogenes; test: Dose required to protect 50% of mice from lethal infection was measured on Streptococcus pyogenes C203 (s.c.); conditions: sc, read-out: PD50
Procedure, shortened: (§3)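 The lethal systemic infection in female CD-1 mice (18-22 g) was an intraperitoneal challenge of about 100 median lethal doses. Compound was given once at challenge in twofold rising doses, subcutaneously as an aqueous solution or orally by gavage in 5% gum acacia. PD50 was estimated by log probit from survival of groups of 8 mice, with experiments run in duplicate.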

[10] = test system: Streptococcus pyogenes; test: Dose required to protect 50% of mice from lethal infection was measured on Streptococcus pyogenes C203 (p.o. administration); conditions: po, read-out: PD50; procedure, shortened: as §3
[11] = test system: Escherichia coli; test: Minimum concentration of compound needed to produce linear DNA at an intensity relative to oxolinic acid at 10 ug/mL was measured on Escherichia coli for gyrase-drug induced cleavage.
Procedure, shortened: (§4)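 DNA gyrase from E. coli H560 cells. Endpoint is the minimum drug concentration (µg/mL) that converts closed circular DNA to linear DNA, through denaturation of the drug–gyrase–DNA complex, at an intensity relative to oxolinic acid at 10 µg/mL. Linear DNA is resolved by gel electrophoresis and stained with ethidium bromide. Runs in duplicate or triplicate; error of one serial dilution.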

[12] = test system: Enterobacter cloacae; test: Minimum inhibitory concentration (MIC) of compound was measured on Enterobacter cloacae HA 2646(gram negative organism); procedure, shortened: as §1
[13] = test system: Escherichia coli; test: Dose required to protect 50% of mice from lethal infection was measured on Escherichia coli vogel(peroral administration); conditions: po, read-out: PD50
Procedure, shortened: (§5)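 Female CD-1 mice (18-22 g) were challenged intraperitoneally with about 100 median lethal doses of E. coli in 5% hog gastric mucin. Single doses were given at challenge in a twofold rising series, subcutaneously as an aqueous solution or orally by gavage in 5% gum acacia. Groups of 8 mice per dose were used. PD50 was estimated from survival by log probit, with experiments run in duplicate.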

[14] = test system: Escherichia coli; test: Concentration of compound needed to produce linear DNA at an intensity relative to oxolinic acid at 10 ug/mL was measured on Escherichia coli for gyrase-drug induced cleavage,.; procedure, shortened: as §4
[15] = test system: Escherichia coli; test: Dose required to protect 50% of mice from lethal infection was measured on Escherichia coli vogel (subcutaneously); conditions: sc, read-out: PD50; procedure, shortened: as §5
[16] = test system: Enterococcus faecalis; test: Minimum inhibitory concentration (MIC) of compound was measured on Streptococcus faecalis MGH-2(gram positive organism); procedure, shortened: as §1
[17] = test system: Klebsiella pneumoniae; test: Minimum inhibitory concentration (MIC) of compound was measured on Klebsiella pneumoniae MGH-2(gram negative organism); procedure, shortened: as §1
[18] = test system: Streptococcus pyogenes; test: Minimum inhibitory concentration (MIC) of compound was measured on Streptococcus pyogenes C203 (gram positive organism); procedure, shortened: as §1
[19] = test system: Staphylococcus aureus; test: Minimum inhibitory concentration (MIC) of compound was measured on Staphylococcus aureus H228 (gram positive organism); procedure, shortened: as §1

In the case of `CCn1cc(C(=O)O)c(=O)c2cc(F)c(N3CCNCC3)cc21` [NORFLOXACIN], the MIC [1] is reported as 0.025 µg/mL (≈ 0.0783 µM), the MIC [2] is reported as 0.1 µg/mL (≈ 0.313 µM) and the MIC [3] is reported as 0.025 µg/mL (≈ 0.0783 µM). It also gave an MIC [4] of 1.6 µg/mL (≈ 5.01 µM), an MIC [5] of 0.05 µg/mL (≈ 0.157 µM) and an ED50 [6] of 150 mg/kg. It also gave an ED50 [7] of over 100 mg/kg, an MIC [8] of 0.2 µg/mL (≈ 0.626 µM) and an ED50 [9] of 45 mg/kg. The ED50 [10] was over 100 mg/kg, the Concentration [11] was 1 µg/mL and the MIC [12] was 0.1 µg/mL (≈ 0.313 µM). It also gave an ED50 [13] of 1 mg/kg, an IC50 [14] of 5.5 µg/mL (≈ 17.2 µM) and an ED50 [15] of 0.7 mg/kg. For the same compound, the MIC [16] was 1.6 µg/mL (≈ 5.01 µM), the MIC [17] was 0.05 µg/mL (≈ 0.157 µM) and the MIC [18] was 0.8 µg/mL (≈ 2.51 µM). It also gave an MIC [19] of 0.8 µg/mL (≈ 2.51 µM).
